ChEMBL document CHEMBL3351236, “Prodrug oncrasin-266 improves the stability, pharmacokinetics, and safety of NSC-743380” (Bioorg Med Chem, 2014)
Calls of active or inactive are those of the source. The calls are words filed in the database; no cut-off is given here.

Legend:
Mus musculus [1] = experiment: Toxicity in Balb/c mouse assessed as mortality at 150 mg/kg, ip dosed daily for 3 days using compound formulated in Solutol HS15 and ethyl alcohol measured on day 5; type: organism-based; set-up: dose 150 mg/kg, route intraperitoneal; conditions: in vivo, 72 h
NCI-H460 = experiment: Anticancer activity against human H460 cells at 0.03 to 30 uM by sulforhodamine B assay; type: functional, cell-based
Summary of the method: (§1)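 Sulforhodamine B viability assay on lung cancer cells exposed to a range of compound concentrations for 3 days. Untreated reference: DMSO-treated cells set as 100. Values are mean ± SD of quadruplicate wells.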

Mus musculus [2] = experiment: Toxicity in Balb/c mouse assessed as changes in blood cell parameters at 150 mg/kg, ip dosed daily for 3 days using compound formulated in Solutol HS15 and ethyl alcohol measured after 48 hrs; type: organism-based; set-up: dose 150 mg/kg, route intraperitoneal; conditions: in vivo
Spleen = experiment: Drug level in spleen of Balb/c mouse xenografted with human Calu3 cells assessed as aldehyde metabolite level at 60 mg/kg, iv using compound formulated in Solutol HS15 and ethyl alcohol measured after 24 hrs by HPLC/MS method; type: ADME, organism-based, Calu-3; set-up: dose 60 mg/kg, route intravenous; conditions: in vivo
Summary of the method: (§2)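 Nude mice bearing subcutaneous Calu3 xenografts, 1 mouse per treatment group. Organs and tumor were taken 24 h later and kept at −80°C, then homogenized in methanol (50 mg/ml) on ice. Homogenate was extracted with acetonitrile containing 0.2% formic acid plus an internal standard, centrifuged, and the supernatant analyzed by HPLC/MS.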

NCI-H1299 = experiment: Anticancer activity against human H1299 cells at 0.03 to 30 uM by sulforhodamine B assay; type: functional, cell-based; summary of the method: as §1
Mus musculus [3] = experiment: Toxicity in Balb/c mouse assessed as serum ALP level at 150 mg/kg, ip dosed daily for 3 days using compound formulated in Solutol HS15 and ethyl alcohol measured on day 6; type: organism-based; set-up: dose 150 mg/kg, route intraperitoneal; conditions: in vivo, 72 h
[4] = Stability in powder form in non-evacuated chambers at 37 degC after 1 to 14 days by HPLC method; type: physicochemical
Summary of the method: (§3)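 Powders were kept at 4°C, room temperature (21°C) or 37°C and sampled for up to 90 days. Each aliquot was dissolved in DMSO, diluted with 9 volumes acetonitrile, and analyzed by HPLC for purity.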

Mus musculus [5] = experiment: Toxicity in Balb/c mouse assessed as histopathological changes in liver at 150 mg/kg, ip dosed once using compound formulated in Solutol HS15 and ethyl alcohol measured after 48 hrs; conditions: in vivo
[6] = Drug level in lung of Balb/c mouse xenografted with human Calu3 cells at 60 mg/kg, iv using compound formulated in Solutol HS15 and ethyl alcohol measured after 24 hrs by HPLC/MS method; type: ADME, organism-based, Calu-3; set-up: dose 60 mg/kg, route intravenous; conditions: read-out: Drug uptake; summary of the method: as §2
Mus musculus [7] = experiment: Toxicity in Balb/c mouse assessed as serum ALT level at 150 mg/kg, ip dosed daily for 3 days using compound formulated in Solutol HS15 and ethyl alcohol measured on day 6; type: organism-based; set-up: dose 150 mg/kg, route intraperitoneal; conditions: in vivo, 72 h
Mus musculus [8] = experiment: Toxicity in Balb/c mouse assessed as serum ALP level at 25 mg/kg, ip dosed daily for 8 days using compound formulated in Solutol HS15 and ethyl alcohol measured on day 6; type: organism-based; set-up: dose 25 mg/kg, route intraperitoneal; conditions: in vivo, 192 h
Calu-3 = experiment: Anticancer activity against human Calu3 cells at 0.03 to 30 uM by sulforhodamine B assay; type: functional, cell-based; summary of the method: as §1
[9] = Drug level in intestine of Balb/c mouse xenografted with human Calu3 cells at 60 mg/kg, iv using compound formulated in Solutol HS15 and ethyl alcohol measured after 24 hrs by HPLC/MS method; type: ADME, organism-based, Calu-3; set-up: dose 60 mg/kg, route intravenous; conditions: read-out: Drug uptake; summary of the method: as §2
Kidney = experiment: Drug level in kidney of Balb/c mouse xenografted with human Calu3 cells assessed as aldehyde metabolite level at 60 mg/kg, iv using compound formulated in Solutol HS15 and ethyl alcohol measured after 24 hrs by HPLC/MS method; type: ADME, organism-based, Calu-3; set-up: dose 60 mg/kg, route intravenous; conditions: in vivo; summary of the method: as §2
Mus musculus [10] = experiment: Toxicity in Balb/c mouse assessed as mortality level at 300 mg/kg, ip using compound formulated in Solutol HS15 and ethyl alcohol measured after 3 days; type: organism-based; set-up: dose 300 mg/kg, route intraperitoneal; conditions: in vivo, 72 h
Summary of the method: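 Acute toxicity: 3 Balb/c mice (7–8 weeks) per group, given i.p. 300 mg/kg on day 1 and again on day 2. Deaths were recorded by day; survivors were followed for 2 weeks.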

[11] = Half life in Balb/c mouse at 25 mg/kg, iv using compound formulated in Solutol HS15 and ethyl alcohol by HPLC/MS method; type: ADME, organism-based; set-up: dose 25 mg/kg, route intravenous; conditions: in vivo
Summary of the method: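 Balb/c mice received 25 mg/kg by tail vein in Solutol HS15/ethanol vehicle. Blood was drawn from the tail vein at 0, 1, 2, 3.5, 7 and 24 h, 3 mice per time point, into lithium-heparin tubes. Plasma (50 µl) was precipitated with 150 µl acetonitrile containing 0.2% formic acid and internal standard, iced 15 min, centrifuged, and the supernatant analyzed by HPLC/MS for parent and released drug.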

Intestine = experiment: Drug level in intestine of Balb/c mouse xenografted with human Calu3 cells assessed as aldehyde metabolite level at 60 mg/kg, iv using compound formulated in Solutol HS15 and ethyl alcohol measured after 24 hrs by HPLC/MS method; type: ADME, organism-based, Calu-3; set-up: dose 60 mg/kg, route intravenous; conditions: in vivo; summary of the method: as §2
[12] = Stability in stock solution with Solutol HS15 and ethyl alcohol solvent at room temperature by HPLC method; type: physicochemical
Summary of the method: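 Stock solutions were made by dissolving compound in 75% (w/v) Solutol HS15 in ethanol (about 20% v/v ethanol). Final concentrations were 8 mg/ml for prodrug and 5 mg/ml for parent. Stocks were stored at 4°C or room temperature; aliquots were frozen at −20°C before HPLC.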

Mus musculus [13] = experiment: Toxicity in Balb/c mouse assessed as serum AST level at 150 mg/kg, ip dosed daily for 3 days using compound formulated in Solutol HS15 and ethyl alcohol measured on day 6; type: organism-based; set-up: dose 150 mg/kg, route intraperitoneal; conditions: in vivo, 72 h
Lung = experiment: Drug level in lung of Balb/c mouse xenografted with human Calu3 cells assessed as aldehyde metabolite level at 60 mg/kg, iv using compound formulated in Solutol HS15 and ethyl alcohol measured after 24 hrs by HPLC/MS method; type: ADME, organism-based, Calu-3; set-up: dose 60 mg/kg, route intravenous; conditions: in vivo; summary of the method: as §2
Mus musculus [14] = experiment: Toxicity in Balb/c mouse assessed as serum AST level at 25 mg/kg, ip dosed daily for 8 days using compound formulated in Solutol HS15 and ethyl alcohol; conditions: in vivo, 192 h
Liver = experiment: Drug level in liver of Balb/c mouse xenografted with human Calu3 cells assessed as aldehyde metabolite level at 60 mg/kg, iv using compound formulated in Solutol HS15 and ethyl alcohol measured after 24 hrs by HPLC/MS method; type: ADME, organism-based, Calu-3; set-up: dose 60 mg/kg, route intravenous; conditions: in vivo; summary of the method: as §2
Mus musculus [15] = experiment: Toxicity in Balb/c mouse assessed as serum ALT level at 25 mg/kg, ip dosed daily for 8 days using compound formulated in Solutol HS15 and ethyl alcohol measured on day 6; type: organism-based; set-up: dose 25 mg/kg, route intraperitoneal; conditions: in vivo, 192 h
[16] = Stability in powder form at 4 degC to 37 degC after 1 to 14 days by HPLC method; type: physicochemical; summary of the method: as §3
[17] = Stability in powder form in non-evacuated chambers at 37 degC after 14 days by HPLC method; type: physicochemical; conditions: read-out: Stability; summary of the method: as §3
NCI-H157 = experiment: Anticancer activity against human NCI-H157 cells at 0.03 to 30 uM by sulforhodamine B assay; type: functional, cell-based; summary of the method: as §1
Tumour = experiment: Drug level in tumor of Balb/c mouse xenografted with human Calu3 cells assessed as aldehyde metabolite level at 60 mg/kg, iv using compound formulated in Solutol HS15 and ethyl alcohol measured after 24 hrs by HPLC/MS method; type: ADME, organism-based, Neoplasm, Calu-3; set-up: dose 60 mg/kg, route intravenous; conditions: in vivo; summary of the method: as §2
[18] = Stability in injectable solution with Solutol HS15 and ethyl alcohol and 0.9% NaCl assessed as drug hydrolysis within 7 hrs at 37 degC by HPLC method; type: physicochemical; conditions: read-out: Drug degradation
[19] = Stability in injectable solution with Solutol HS15 and ethyl alcohol and 0.9% NaCl assessed as drug hydrolysis within 7 hrs at room temperature by HPLC method; type: physicochemical; conditions: 7 h
[20] = Drug level in tumor of Balb/c mouse xenografted with human Calu3 cells at 60 mg/kg, iv using compound formulated in Solutol HS15 and ethyl alcohol measured after 24 hrs by HPLC/MS method; type: ADME, organism-based, Neoplasm, Calu-3; set-up: dose 60 mg/kg, route intravenous; conditions: read-out: Drug uptake; summary of the method: as §2

In the case of `OCc1cn(Cc2cccc(Cl)c2)c2ccccc12`, the Activity (Mus musculus [1]) was “Toxic”, the Activity (NCI-H460) was “Active” and the Activity (Mus musculus [2]) was “Non-toxic”. The Drug uptake (Spleen) was 19.9 µg/g, the Activity (NCI-H1299) was “inactive” and the Activity (Mus musculus [3]) was 3 U/L. The Stability [4] was “Unstable”, the Activity (Mus musculus [5]) was “Toxic” and the concentration at 24 h [6] was 4200 ng/g. For the same compound, the Activity (Mus musculus [7]) was 1936 U/L, the Activity (Mus musculus [8]) was 44 U/L and the Activity (Calu-3) was “Active”. For the same compound, the concentration at 24 h [9] was 14300 ng/g, the Drug uptake (Kidney) was 31 µg/g and the Activity (Mus musculus [10]) was “Toxic”. It also gave a half-life [11] of 30 min, a Drug uptake (Intestine) of 30.1 µg/g and a Stability [12] of 1 weeks. The Activity (Mus musculus [13]) was 4045 U/L, the Drug uptake (Lung) was 34.3 µg/g and the Activity (Mus musculus [14]) was 206.7 U/L. For the same compound, the Drug uptake (Liver) was 25 µg/g, the Activity (Mus musculus [15]) was 80.3 U/L and the Stability [16] was “Stable”. For the same compound, the remaining at 336 h [17] was under 5%, the Activity (NCI-H157) was “Active” and the Drug uptake (Tumour) was 1.7 µg/g. For the same compound, the degraded at 7 h [18] was over 20%, the Stability [19] was “Stable” and the concentration at 24 h [20] was 4200 ng/g.
